Measurements taken from ChEMBL document CHEMBL4007450, “Development of 1,2,4-Oxadiazoles as Potent and Selective Inhibitors of the Human Deacetylase Sirtuin 2: Structure-Activity Relationship, X-ray Crystal Structure, and Anticancer Activity” (J Med Chem, 2017).
Activity calls are given as the source filed them. No cut-off for these calls is given here.

Columns and labels:
U-937 [1] = test: Effect on cell cycle arrest in human U937 cells at 25 uM after 48 hrs by propidium iodide staining-based FACS analysis; format: functional
[2] = molecular target: T1, NAD-dependent protein deacetylase sirtuin-2 (Homo sapiens) (UniProt Q8IXJ6); test: Inhibition of human N-terminal His6-SUMO-tagged SIRT2 catalytic domain (43 to 356 residues) deacetylase activity expressed in Escherichia coli using alpha-tubulin-acetylLys40 peptide as substrate at 100 uM after 45 mins in presence of NAD+ by pNCA/GDH-based microplate spectrophotometric analysis
T1 sequence (whole entry): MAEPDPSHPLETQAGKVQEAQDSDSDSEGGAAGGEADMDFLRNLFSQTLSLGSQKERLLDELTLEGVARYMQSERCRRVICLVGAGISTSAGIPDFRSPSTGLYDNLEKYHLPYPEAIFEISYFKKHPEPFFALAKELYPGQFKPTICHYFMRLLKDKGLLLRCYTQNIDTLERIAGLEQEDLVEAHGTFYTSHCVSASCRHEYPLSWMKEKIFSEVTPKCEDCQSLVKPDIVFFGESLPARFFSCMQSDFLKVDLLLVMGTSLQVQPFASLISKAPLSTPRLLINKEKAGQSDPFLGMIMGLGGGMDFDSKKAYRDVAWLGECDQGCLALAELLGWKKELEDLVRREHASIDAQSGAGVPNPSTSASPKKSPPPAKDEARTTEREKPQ
In short: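 Continuous coupled assay: Sirt2 product nicotinamide is converted by pNCA/GDH, and NADPH oxidation is read at 340 nm. Compounds were tested at 10 and 100 μM. Background was taken without peptide or NAD+.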

U-937 [3] = test: Induction of apoptosis in human U937 cells assessed as pre-G1 accumulation at 5 to 50 uM after 48 hrs by propidium iodide staining-based FACS analysis; format: functional, cell-based
In short: (§1)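 Leukemia cells (U937, NB4, HL-60, K562) were grown in RPMI-1640 with 10% FBS, 2 mM L-glutamine and antibiotics, then treated for 48 h at 5, 10, 25 and 50 μM. 2.5×10^5 cells were stained 30 min in the dark in hypotonic PI buffer (0.1% Triton X-100, 0.1% citrate, 50 µg/mL PI, RNase A). Apoptosis was scored as pre-G1 content by flow cytometry. Duplicates, mean ± SD.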

K562 = test: Induction of apoptosis in human K562 cells assessed as pre-G1 accumulation at 5 to 50 uM after 48 hrs by propidium iodide staining-based FACS analysis; format: functional, cell-based; in short: as §1
[4] = molecular target: T2, NAD-dependent protein deacetylase sirtuin-2 (Homo sapiens, UniProt Q8IXJ6)
T2 sequence (Q8IXJ6 whole entry): T1 sequence (whole entry)

[5] = molecular target: T3, NAD-dependent protein deacetylase sirtuin-3, mitochondrial (Homo sapiens) (UniProt Q9NTG7); test: Inhibition of human SIRT3 (114 to 380 residues) activity expressed in Escherichia coli using AceCS2 peptide as substrate up to 100 uM after 45 mins in presence of NAD+ by pNCA/GDH-based microplate spectrophotometric analysis
T3 sequence (whole entry): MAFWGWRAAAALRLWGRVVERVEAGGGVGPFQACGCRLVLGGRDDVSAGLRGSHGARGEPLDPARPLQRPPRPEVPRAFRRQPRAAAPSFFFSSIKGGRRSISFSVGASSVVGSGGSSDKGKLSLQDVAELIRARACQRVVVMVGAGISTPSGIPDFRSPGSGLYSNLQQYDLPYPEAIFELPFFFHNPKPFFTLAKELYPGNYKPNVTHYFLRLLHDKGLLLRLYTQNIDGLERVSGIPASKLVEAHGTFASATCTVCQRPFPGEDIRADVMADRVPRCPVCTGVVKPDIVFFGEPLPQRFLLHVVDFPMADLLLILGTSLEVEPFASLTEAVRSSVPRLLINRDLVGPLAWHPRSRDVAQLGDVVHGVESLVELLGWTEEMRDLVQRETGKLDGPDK
In short: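 Same pNCA/GDH-coupled 340 nm NADPH read-out as the Sirt2 assay, using 20 mM Na-phosphate pH 7.8 with 3% DMSO at 20 °C for 45 min. Sirt3 (114-380) was used at 5 µM with AceCS2 peptide TRSGacKVMR as substrate. Inhibitors were tested up to 100 µM.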

[6] = molecular target: T4, NAD-dependent protein deacetylase sirtuin-1 (Homo sapiens) (UniProt Q96EB6); test: Inhibition of human full length SIRT1 activity expressed in Escherichia coli using p53 peptide as substrate up to 100 uM after 45 mins in presence of NAD+ by pNCA/GDH-based microplate spectrophotometric analysis
T4 sequence (whole entry): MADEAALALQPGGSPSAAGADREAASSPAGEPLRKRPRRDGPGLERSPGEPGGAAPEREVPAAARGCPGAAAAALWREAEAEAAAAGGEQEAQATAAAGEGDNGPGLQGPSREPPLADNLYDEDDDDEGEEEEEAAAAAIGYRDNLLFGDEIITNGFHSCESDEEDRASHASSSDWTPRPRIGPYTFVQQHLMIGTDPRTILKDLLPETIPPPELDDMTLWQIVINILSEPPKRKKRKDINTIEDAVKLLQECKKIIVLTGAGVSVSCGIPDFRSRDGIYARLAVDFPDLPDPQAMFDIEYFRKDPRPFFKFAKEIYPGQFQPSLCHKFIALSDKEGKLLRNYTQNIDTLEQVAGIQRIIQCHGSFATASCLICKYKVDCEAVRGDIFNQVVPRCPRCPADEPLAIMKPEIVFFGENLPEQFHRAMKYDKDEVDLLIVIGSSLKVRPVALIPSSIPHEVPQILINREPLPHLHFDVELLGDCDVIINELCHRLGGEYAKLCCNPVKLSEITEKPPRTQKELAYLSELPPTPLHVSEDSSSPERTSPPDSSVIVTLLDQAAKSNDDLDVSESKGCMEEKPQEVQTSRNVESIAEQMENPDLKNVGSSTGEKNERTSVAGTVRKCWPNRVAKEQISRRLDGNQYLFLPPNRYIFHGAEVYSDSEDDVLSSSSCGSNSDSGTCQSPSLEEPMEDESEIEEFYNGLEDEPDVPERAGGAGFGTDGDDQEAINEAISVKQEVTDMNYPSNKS
In short: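 Full-length Sirt1 at 2 µM with p53 peptide RHKacKLMFK as substrate. Activity was measured in the same coupled pNCA/GDH mix as for Sirt2 (α-ketoglutarate, NADPH, Na-phosphate pH 7.8, 3% DMSO), following NADPH oxidation at 340 nm at 20 °C for 45 min. Compounds were tested up to 100 µM.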

HL-60 = test: Induction of apoptosis in human HL60 cells assessed as pre-G1 accumulation at 5 to 50 uM after 48 hrs by propidium iodide staining-based FACS analysis; format: functional, cell-based; in short: as §1
[7] = molecular target: NAD-dependent protein deacylase sirtuin-5, mitochondrial (Homo sapiens) (UniProt Q9NXA8); test: Inhibition of human SIRT5 (34 to 302 residues) deacetylase activity expressed in Escherichia coli using Prx1 peptide as substrate up to 100 uM after 45 mins in presence of NAD+ by pNCA/GDH-based microplate spectrophotometric analysis
Chain of NAD-dependent protein deacylase sirtuin-5, mitochondrial (Homo sapiens) (Q9NXA8 37-310 limits assumed): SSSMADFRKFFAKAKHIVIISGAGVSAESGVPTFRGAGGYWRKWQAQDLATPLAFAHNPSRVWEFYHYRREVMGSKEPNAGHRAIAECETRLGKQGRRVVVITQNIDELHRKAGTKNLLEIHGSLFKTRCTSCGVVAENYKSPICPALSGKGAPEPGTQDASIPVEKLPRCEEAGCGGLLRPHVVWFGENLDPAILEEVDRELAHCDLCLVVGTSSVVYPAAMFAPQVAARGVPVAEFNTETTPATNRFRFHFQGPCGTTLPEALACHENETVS

NB-4 = test: Induction of apoptosis in human NB4 cells assessed as pre-G1 accumulation at 5 to 50 uM after 48 hrs by propidium iodide staining-based FACS analysis; format: functional, cell-based; in short: as §1
[8] = molecular target: NAD-dependent protein deacylase sirtuin-5, mitochondrial (Homo sapiens) (UniProt Q9NXA8); test: Inhibition of human SIRT5 (34 to 302 residues) desuccinylase activity expressed in Escherichia coli using peptide as substrate up to 100 uM after 45 mins in presence of NAD+ by pNCA/GDH-based microplate spectrophotometric analysis
MDA-MB-231 = test: Induction of apoptosis in human MDA-MB-231 cells assessed as pre-G1 accumulation at 5 to 50 uM after 48 hrs by propidium iodide staining-based FACS analysis; format: functional, cell-based
In short: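 MDA-MB-231 breast cancer cells were grown in DMEM with 10% FBS, 2 mM L-glutamine and antibiotics, then exposed for 48 h at 5, 10, 25 or 50 μM. 2.5×10^5 cells were stained in hypotonic buffer with 50 µg/mL PI, 0.1% Triton X-100, 0.1% citrate and RNase A for 30 min in the dark. Pre-G1 fraction was measured by flow cytometry. Biological duplicates, mean ± SD.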

U-937 [9] = test: Cell cycle arrest in human U937 cells assessed as accumulation at G2/M phase at 25 uM after 48 hrs by propidium iodide staining-based FACS analysis; format: functional

Row | SMILES | inhibition [2] | Activity (U-937 [1]) | other results
1 | Clc1ccccc1-c1noc(CCCBr)n1 | – | – | Activity (U-937 [9]): Active
2 | CCN(CC)Cc1nc(-c2ccc([N+](=O)[O-])cc2)no1 | inactive | inactive | –
3 | OCCCc1nc(-c2ccc(Cl)cc2)no1 | – | – | IC50 [4]: 41.2 µM
4 | Clc1cccc(-c2noc(CCCBr)n2)c1 | – | inactive | –
5 | FC(F)(F)c1nc(-c2ccc(Br)cc2)no1 | – | inactive | –
6 | BrCCCc1nc(-c2ccccc2)no1 | – | inactive | –
7 | c1cncc(-c2noc(CN3CCCCC3)n2)c1 | – | inactive | –
8 | CC(=O)OCCCc1nc(-c2ccc(Cl)cc2)no1 | – | – | IC50 [4]: 21.2 µM
9 | NC(=O)c1nc(-c2ccc(Br)cc2)no1 | – | inactive | –
10 | BrCCCc1nc(-c2ccccc2Br)no1 | – | – | Activity (U-937 [9]): Active
11 | Clc1cccc(-c2noc(CN3CCCCC3)n2)c1 | – | inactive | –
12 | Cc1nc(-c2ccc(Cl)cc2)no1 | – | inactive | –
13 | CN(C)Cc1nc(-c2ccc([N+](=O)[O-])cc2)no1 | inactive | inactive | –
14 | CN(C)Cc1nc(-c2ccc(Cl)cc2)no1 | – | inactive | –
15 | FC(F)(F)c1ccc(-c2noc(CCCBr)n2)cc1 | – | inactive | IC50 [4]: 3.9 µM
16 | COC(=O)c1nc(-c2ccc(Br)cc2)no1 | – | inactive | –
17 | ClCCCc1nc(-c2ccc(Br)cc2)no1 | – | inactive | IC50 [4]: 3.6 µM; inhibition [5]: inactive; inhibition [6]: inactive; inhibition [7]: inactive; inhibition [8]: inactive
18 | BrCCCCc1nc(-c2ccc(Br)cc2)no1 | – | inactive | IC50 [4]: 2.6 µM
19 | c1ccc(-c2noc(CN3CCCCC3)n2)cc1 | – | inactive | –
20 | Clc1ccccc1-c1noc(CN2CCCCC2)n1 | – | inactive | –
21 | BrCCCc1nc(-c2cccc(Br)c2)no1 | – | inactive | –
22 | Clc1ccc(-c2noc(CBr)n2)cc1 | – | – | Activity (U-937 [9]): Active

Now from value to compound, other results behind:

Row | inhibition [2] | SMILES | Activity (U-937 [1]) | other results
23 | Active | Clc1ccc(-c2noc(CN3CCN(c4ccccc4)CC3)n2)cc1 | inactive | –
24 | Active | Clc1ccc(-c2noc(CN3CCCCCC3)n2)cc1 | inactive | –
25 | inactive | OCCN1CCN(CCCc2nc(-c3ccccc3)no2)CC1 | inactive | –
26 | Active | Clc1ccc(-c2noc(CN3CCCCC3)n2)cc1 | inactive | –
27 | Active | Clc1ccc(-c2noc(CN3CCSCC3)n2)cc1 | inactive | –
28 | Active | Clc1ccc(-c2noc(CCCBr)n2)cc1 | inactive | Activity (U-937 [3]): inactive; Activity (K562): inactive; IC50 [4]: 2.5 µM; inhibition [5]: inactive; inhibition [6]: inactive; Activity (HL-60): inactive; inhibition [7]: inactive; Activity (NB-4): inactive; inhibition [8]: inactive; Activity (MDA-MB-231): inactive
29 | Active | Clc1ccc(-c2noc(CN3CCCC3)n2)cc1 | inactive | –
30 | Active | OCC1CCN(Cc2nc(-c3ccc(Cl)cc3)no2)CC1 | inactive | –
31 | Active | O=[N+]([O-])c1ccc(-c2noc(CCCBr)n2)cc1 | inactive | IC50 [4]: 6.6 µM
32 | Active | Cc1ccc(-c2noc(CCCBr)n2)cc1 | inactive | –
33 | Active | Clc1ccc(-c2noc(CN3CCOCC3)n2)cc1 | inactive | –
34 | Active | Clc1ccc(-c2noc(CNC3CCCCC3)n2)cc1 | inactive | –
35 | inactive | Clc1ccc(-c2noc(CCCN3CCCCC3)n2)cc1 | inactive | –
36 | inactive | O=[N+]([O-])c1ccc(-c2noc(CN3CCCC3)n2)cc1 | inactive | –
37 | Active | CN1CCN(Cc2nc(-c3ccc(Cl)cc3)no2)CC1 | inactive | –
